Results collected from several papers.
Protocols differ between the studies behind these lines.
Medium: plasma

Compound | host | route | dose | setting | measurement | value
C[C@@]1(c2cc(NC(=O)c3ccc(C#N)cn3)ccc2F)C=CSC(N)=N1 | human | oral | 150 mg | single dose | Vd/F | 247 L
CCNCCCNC/C=C\CNCCCNCC | human | intravenous | 150 mg | patients, infusion | Vd | 1.55 L/kg
Cc1cc(Nc2cc(N3CCN(C)CC3)nc(/C=C/c3ccccc3)n2)n[nH]1 | human | oral | 120 mg/m² | patients | Vd/F | 2440 L
CC(C)(Sc1ccncc1-c1ccc(C#N)c2ccccc12)C(=O)O | male human | oral | 5 mg | single dose, fasted, healthy volunteers | Vd/F | 419 L
CO[C@H]1CC[C@H](N2C(=O)CNc3ncc(-c4ccc(C(C)(C)O)nc4)nc32)CC1 | human | oral | 30 mg | patients | Vd/F | 195 L
COc1cc(C(=O)NC2CCN(C)CC2)c(F)cc1Nc1ncc(C(F)(F)F)c(Oc2cccc3c2C(=O)N(C)C3)n1 | human | oral | 10 mg | multiple doses, once daily, patients | Vd/F | 776 L
COc1ccc([C@@H]2CN(C(=O)[C@@H](O)CO)C[C@@]2(C)[C@@H](C)O)cc1OC1CN(c2ccc(C)cn2)C1 | human | oral | 40 mg | single dose, healthy volunteers | Vd/F | 77.7 L
c1cnc2ccc(Nc3nc(NC4CC4)c4nc[nH]c4n3)cc2c1 | human | oral | 50 mg/m² | patients | Vd/F | 597 L
